Entries after “also recorded” stand apart in the source; their conditions may differ. Non-standard residues stand in square brackets, D forms with d. Residues, ends and D or L forms follow the SMILES beside them. ξ: configuration not given here. ξT = CC(O)C(N)C(=O)O
Assays:
[1] = tested on: Wnt signaling (second axis formation); details: Xenopus, Wnt3A upstream of Dvl; cited from earlier work
mouse Dvl1 PDZ domain = target: T1, mouse Dvl1 PDZ domain (Mus musculus, UniProt P51141); test: 15N HSQC NMR chemical shift perturbation titration; format: binding
T1 sequence (P51141 247-341): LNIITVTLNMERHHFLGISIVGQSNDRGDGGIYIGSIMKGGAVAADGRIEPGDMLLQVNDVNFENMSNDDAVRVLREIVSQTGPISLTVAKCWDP
Procedure, shortened: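 15N-labeled mouse Dvl1 PDZ domain (residues 247-341) at 0.2-0.3 mM in 100 mM potassium phosphate pH 7.5, 10% D2O, 0.5 mM EDTA; 15N HSQC at 600 MHz, 25 °C. Five titration points (ligand:protein 1 to 15); Arg322 shift perturbation tracked, reported at about 10 equivalents. One-site model with dilution correction and two-parameter nonlinear least-squares fit gave KD. μM values were rescaled against the reference inhibitor's earlier fluorescence KD.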

PDZ domain [2] = details: fluorescence spectroscopy, earlier studies; cited from earlier work
PDZ domain [3] = details: previous virtual screening; cited from earlier work

SMILES	second axis formation induced by Wnt3A [1]	Kd (mouse Dvl1 PDZ domain)	Δδ chemical shift perturbation changes of Arg322 (mouse Dvl1 PDZ domain; 10.4 equivalents of NSC668036)	Exchange regime (in words) (mouse Dvl1 PDZ domain; NMR titration of 15N-labeled PDZ domain)	difference between KDs by NMR and by fluorescence (mouse Dvl1 PDZ domain; NSC668036, NMR KD versus fluorescence KD)	Exchange regime (mouse Dvl1 PDZ domain; from intermediate exchange (++++) to fast exchange (+) with the PDZ domain)	Kd (PDZ domain [2])	binding to the PDZ domain (PDZ domain [3])
CC(NC(=O)C(OC(=O)C(C)NC(=O)OC(C)(C)C)C(C)C)C(=O)OC(C(=O)O)C(C)C (stereo not drawn) [NSC668036, 9,15-diisopropyl-2,2,6,12-tetramethyl-4,7,10,13-tetraoxo-3,8,14-trioxa-5,11-diazahexadec an-16-oic acid]	inhibited the second axis formation	27 mM	0.035	fast exchange regime	114 fold	+	237 µM	
CC(O)C(N)C(=O)NCC(=O)NCC(=O)O (stereo not drawn) [NSC344681, ((((2-amino-3-hydroxybutanoyl)amino)acetyl)amino)acetic acid] (H-[ξT]-Gly-Gly-OH)								non-binders; also recorded: do not bind to the PDZ domain
COC(=O)C(CON)C(=O)NC(=O)C(N)CON (stereo not drawn) [NSC119132, methyl 3-((2-amino-3-(aminooxy)propanoyl)amino)-2-((aminooxy)methyl)-3-oxopropanoate]								non-binders; also recorded: do not bind to the PDZ domain
